Activity calls are given as the source filed them. The rule behind the calls is not given here.
Experiments:
[1] = biological target: T1, Mitogen-activated protein kinase 14 (Homo sapiens, UniProt Q16539); test: Inhibition of p38alpha MAPK
Procedure, shortened: (§1)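 p38 MAPK activity assay run by a previously published protocol. IC50 given as mean with SEM from three experiments. The activity coefficient is the IC50 of the SB203580 reference divided by the IC50 of the test compound.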

[2] = biological target: T1, Mitogen-activated protein kinase 14; test: Ratio of SB203580 IC50 to compound IC50 for inhibition of p38alpha MAPK; procedure, shortened: as §1
[3] = biological target: Proto-oncogene tyrosine-protein kinase Src (Homo sapiens) (UniProt P12931); test: Inhibition of SRC assessed as residual activity at 1000 nM
[4] = biological target: Receptor-interacting serine/threonine-protein kinase 2 (Homo sapiens) (UniProt O43353); test: Inhibition of RIPK2 assessed as residual activity at 1000 nM
[5] = biological target: TRAF2 and NCK-interacting protein kinase (Homo sapiens) (UniProt Q9UKE5); test: Inhibition of KIAA0551 assessed as residual activity at 1000 nM
[6] = biological target: T1, Mitogen-activated protein kinase 14; test: Inhibition of MAPK14 assessed as residual activity at 1000 nM
[7] = biological target: T2, Serine/threonine-protein kinase 36 (Homo sapiens) (UniProt Q9NRP7); test: Inhibition of STK36 assessed as residual activity at 1000 nM
T2 sequence (whole entry): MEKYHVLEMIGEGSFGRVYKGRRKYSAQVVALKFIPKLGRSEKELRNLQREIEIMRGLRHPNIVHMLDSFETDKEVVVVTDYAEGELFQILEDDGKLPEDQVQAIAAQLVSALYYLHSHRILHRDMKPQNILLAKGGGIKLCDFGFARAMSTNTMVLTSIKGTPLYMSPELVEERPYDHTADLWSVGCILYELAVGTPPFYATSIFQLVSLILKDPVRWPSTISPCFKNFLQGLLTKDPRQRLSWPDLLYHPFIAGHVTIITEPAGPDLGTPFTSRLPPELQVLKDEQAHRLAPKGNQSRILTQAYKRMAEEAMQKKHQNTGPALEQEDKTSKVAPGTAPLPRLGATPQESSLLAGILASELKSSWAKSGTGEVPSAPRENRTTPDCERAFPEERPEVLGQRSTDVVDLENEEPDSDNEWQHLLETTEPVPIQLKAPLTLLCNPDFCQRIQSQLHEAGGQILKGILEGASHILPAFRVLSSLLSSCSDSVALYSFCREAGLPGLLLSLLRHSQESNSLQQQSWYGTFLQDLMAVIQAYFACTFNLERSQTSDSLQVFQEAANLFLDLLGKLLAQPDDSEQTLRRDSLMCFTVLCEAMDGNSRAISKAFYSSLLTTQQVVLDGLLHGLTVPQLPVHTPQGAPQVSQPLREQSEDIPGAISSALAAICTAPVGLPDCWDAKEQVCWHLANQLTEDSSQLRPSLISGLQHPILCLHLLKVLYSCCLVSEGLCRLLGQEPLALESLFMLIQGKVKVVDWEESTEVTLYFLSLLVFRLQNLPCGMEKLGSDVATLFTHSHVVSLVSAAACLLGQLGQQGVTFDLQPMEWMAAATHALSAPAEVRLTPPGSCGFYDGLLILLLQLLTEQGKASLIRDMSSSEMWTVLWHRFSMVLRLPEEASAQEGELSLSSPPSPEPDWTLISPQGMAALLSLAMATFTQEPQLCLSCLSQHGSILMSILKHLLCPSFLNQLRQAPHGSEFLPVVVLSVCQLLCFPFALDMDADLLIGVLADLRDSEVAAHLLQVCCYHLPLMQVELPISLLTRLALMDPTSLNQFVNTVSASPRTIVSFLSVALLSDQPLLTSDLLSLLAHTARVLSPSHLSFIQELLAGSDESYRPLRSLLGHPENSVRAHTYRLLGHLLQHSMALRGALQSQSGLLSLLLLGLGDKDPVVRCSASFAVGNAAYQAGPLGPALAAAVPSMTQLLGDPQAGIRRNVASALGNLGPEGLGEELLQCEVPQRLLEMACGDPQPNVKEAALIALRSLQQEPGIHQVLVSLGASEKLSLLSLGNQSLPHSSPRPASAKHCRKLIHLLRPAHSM

[8] = biological target: Mitogen-activated protein kinase 11 (Homo sapiens) (UniProt Q15759); test: Inhibition of MAPK11 assessed as residual activity at 1000 nM
[9] = biological target: T3, Cyclin-G-associated kinase (Homo sapiens) (UniProt O14976); test: Inhibition of GAK assessed as residual activity at 1000 nM
T3 sequence (whole entry): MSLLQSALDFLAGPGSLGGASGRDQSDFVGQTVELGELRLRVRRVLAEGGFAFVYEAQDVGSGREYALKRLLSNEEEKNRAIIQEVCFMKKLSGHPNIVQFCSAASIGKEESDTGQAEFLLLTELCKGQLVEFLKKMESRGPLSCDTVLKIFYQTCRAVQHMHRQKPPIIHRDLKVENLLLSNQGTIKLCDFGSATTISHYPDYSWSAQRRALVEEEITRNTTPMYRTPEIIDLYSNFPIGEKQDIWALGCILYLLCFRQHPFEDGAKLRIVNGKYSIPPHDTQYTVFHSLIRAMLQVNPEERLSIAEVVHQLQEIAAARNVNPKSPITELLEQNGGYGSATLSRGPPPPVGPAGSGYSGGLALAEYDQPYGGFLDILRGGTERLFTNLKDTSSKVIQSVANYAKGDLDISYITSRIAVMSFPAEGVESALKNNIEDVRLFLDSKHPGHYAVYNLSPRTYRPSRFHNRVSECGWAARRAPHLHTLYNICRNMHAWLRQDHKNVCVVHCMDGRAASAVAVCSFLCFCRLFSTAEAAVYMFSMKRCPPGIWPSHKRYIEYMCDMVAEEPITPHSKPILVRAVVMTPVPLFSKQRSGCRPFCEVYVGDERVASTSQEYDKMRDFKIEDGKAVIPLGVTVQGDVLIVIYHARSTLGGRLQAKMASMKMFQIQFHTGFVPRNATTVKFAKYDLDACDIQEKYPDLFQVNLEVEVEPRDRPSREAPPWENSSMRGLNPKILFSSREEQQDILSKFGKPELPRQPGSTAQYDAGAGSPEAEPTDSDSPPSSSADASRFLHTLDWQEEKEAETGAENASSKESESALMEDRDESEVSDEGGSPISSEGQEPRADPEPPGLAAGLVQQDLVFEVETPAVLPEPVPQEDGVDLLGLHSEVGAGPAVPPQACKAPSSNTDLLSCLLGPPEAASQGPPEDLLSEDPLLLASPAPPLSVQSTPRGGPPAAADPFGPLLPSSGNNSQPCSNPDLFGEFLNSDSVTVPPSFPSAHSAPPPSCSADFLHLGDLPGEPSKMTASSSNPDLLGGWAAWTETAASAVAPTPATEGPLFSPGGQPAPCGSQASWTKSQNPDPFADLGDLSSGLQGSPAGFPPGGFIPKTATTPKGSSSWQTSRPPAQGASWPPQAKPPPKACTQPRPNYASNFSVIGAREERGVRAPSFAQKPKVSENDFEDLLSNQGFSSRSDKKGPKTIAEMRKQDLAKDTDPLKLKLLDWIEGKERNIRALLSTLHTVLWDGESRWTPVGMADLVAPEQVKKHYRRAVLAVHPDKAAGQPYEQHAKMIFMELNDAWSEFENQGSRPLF

[10] = biological target: Protein-tyrosine kinase 6 (Homo sapiens) (UniProt Q13882); test: Inhibition of PTK6 assessed as residual activity at 1000 nM
[11] = biological target: Tyrosine-protein kinase FRK (Homo sapiens) (UniProt P42685); test: Inhibition of FRK assessed as residual activity at 1000 nM
[12] = biological target: Mitogen-activated protein kinase 8 (Homo sapiens) (UniProt P45983); test: Inhibition of JNK1 assessed as residual activity at 1000 nM
[13] = biological target: T4, Mitogen-activated protein kinase 12 (Homo sapiens) (UniProt P53778); conditions: 1000 nM
T4 sequence (whole entry): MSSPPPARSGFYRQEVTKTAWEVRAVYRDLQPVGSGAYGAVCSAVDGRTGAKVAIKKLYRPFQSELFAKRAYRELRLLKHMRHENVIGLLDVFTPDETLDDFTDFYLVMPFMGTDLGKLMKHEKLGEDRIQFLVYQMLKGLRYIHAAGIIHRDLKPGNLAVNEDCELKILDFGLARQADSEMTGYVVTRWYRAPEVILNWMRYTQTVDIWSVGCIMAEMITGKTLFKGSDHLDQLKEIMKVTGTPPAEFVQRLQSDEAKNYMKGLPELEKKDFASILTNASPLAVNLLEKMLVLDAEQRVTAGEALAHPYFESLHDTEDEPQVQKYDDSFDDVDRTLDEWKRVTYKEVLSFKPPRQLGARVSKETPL

[14] = biological target: Mitogen-activated protein kinase 10 (Homo sapiens) (UniProt P53779); test: Inhibition of JNK3 assessed as residual activity at 1000 nM
[15] = biological target: Mitogen-activated protein kinase 9 (Homo sapiens) (UniProt P45984); test: Inhibition of JNK2 assessed as residual activity at 1000 nM
Sequence of Mitogen-activated protein kinase 9 (Homo sapiens) (P45984 whole entry, looked up): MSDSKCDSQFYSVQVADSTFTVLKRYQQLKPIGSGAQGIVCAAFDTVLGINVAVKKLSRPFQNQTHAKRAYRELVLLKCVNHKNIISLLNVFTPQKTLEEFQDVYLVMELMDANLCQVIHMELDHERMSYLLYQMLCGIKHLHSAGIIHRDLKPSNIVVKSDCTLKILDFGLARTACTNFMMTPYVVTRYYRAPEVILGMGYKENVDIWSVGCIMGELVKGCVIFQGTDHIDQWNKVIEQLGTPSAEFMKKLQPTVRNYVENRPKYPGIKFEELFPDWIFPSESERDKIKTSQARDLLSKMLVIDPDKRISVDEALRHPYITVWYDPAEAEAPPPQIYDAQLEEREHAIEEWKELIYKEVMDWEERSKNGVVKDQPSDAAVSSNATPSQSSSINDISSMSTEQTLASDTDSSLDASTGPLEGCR

T1 sequence (Q16539 whole entry): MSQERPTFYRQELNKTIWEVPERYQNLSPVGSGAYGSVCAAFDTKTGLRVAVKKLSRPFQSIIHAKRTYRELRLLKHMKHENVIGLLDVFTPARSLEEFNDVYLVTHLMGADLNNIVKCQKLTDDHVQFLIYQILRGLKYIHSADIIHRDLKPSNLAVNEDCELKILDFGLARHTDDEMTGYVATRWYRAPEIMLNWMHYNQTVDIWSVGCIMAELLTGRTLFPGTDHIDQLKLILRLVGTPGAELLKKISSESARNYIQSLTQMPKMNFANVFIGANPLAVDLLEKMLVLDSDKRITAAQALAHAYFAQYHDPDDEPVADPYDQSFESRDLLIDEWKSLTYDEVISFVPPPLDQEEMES
Sequence of Mitogen-activated protein kinase 11 (Homo sapiens) (Q15759 whole entry): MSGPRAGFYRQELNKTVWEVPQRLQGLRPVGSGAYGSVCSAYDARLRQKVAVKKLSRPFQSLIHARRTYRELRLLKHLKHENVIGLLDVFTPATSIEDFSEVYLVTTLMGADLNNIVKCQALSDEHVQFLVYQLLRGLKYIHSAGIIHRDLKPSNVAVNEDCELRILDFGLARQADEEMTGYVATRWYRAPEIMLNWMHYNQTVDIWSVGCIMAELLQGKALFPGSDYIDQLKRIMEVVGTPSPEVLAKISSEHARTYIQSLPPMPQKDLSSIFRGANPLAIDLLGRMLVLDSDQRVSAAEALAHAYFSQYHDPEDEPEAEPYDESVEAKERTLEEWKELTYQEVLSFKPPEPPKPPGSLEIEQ
Sequence of Receptor-interacting serine/threonine-protein kinase 2 (Homo sapiens) (O43353 whole entry): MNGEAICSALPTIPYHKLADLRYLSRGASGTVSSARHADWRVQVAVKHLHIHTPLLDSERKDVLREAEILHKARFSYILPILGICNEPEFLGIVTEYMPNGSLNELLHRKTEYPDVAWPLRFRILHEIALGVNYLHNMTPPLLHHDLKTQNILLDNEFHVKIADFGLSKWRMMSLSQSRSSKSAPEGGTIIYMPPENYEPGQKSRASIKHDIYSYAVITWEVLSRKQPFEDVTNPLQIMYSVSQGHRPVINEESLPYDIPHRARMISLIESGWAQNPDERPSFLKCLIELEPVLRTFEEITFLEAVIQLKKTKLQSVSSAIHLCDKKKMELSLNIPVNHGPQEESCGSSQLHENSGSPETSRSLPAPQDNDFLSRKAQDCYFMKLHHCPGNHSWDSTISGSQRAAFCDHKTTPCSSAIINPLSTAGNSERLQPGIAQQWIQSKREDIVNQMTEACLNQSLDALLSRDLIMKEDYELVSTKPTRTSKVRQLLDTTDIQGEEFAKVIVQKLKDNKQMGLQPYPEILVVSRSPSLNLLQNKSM
Sequence of TRAF2 and NCK-interacting protein kinase (Homo sapiens) (Q9UKE5 whole entry, looked up): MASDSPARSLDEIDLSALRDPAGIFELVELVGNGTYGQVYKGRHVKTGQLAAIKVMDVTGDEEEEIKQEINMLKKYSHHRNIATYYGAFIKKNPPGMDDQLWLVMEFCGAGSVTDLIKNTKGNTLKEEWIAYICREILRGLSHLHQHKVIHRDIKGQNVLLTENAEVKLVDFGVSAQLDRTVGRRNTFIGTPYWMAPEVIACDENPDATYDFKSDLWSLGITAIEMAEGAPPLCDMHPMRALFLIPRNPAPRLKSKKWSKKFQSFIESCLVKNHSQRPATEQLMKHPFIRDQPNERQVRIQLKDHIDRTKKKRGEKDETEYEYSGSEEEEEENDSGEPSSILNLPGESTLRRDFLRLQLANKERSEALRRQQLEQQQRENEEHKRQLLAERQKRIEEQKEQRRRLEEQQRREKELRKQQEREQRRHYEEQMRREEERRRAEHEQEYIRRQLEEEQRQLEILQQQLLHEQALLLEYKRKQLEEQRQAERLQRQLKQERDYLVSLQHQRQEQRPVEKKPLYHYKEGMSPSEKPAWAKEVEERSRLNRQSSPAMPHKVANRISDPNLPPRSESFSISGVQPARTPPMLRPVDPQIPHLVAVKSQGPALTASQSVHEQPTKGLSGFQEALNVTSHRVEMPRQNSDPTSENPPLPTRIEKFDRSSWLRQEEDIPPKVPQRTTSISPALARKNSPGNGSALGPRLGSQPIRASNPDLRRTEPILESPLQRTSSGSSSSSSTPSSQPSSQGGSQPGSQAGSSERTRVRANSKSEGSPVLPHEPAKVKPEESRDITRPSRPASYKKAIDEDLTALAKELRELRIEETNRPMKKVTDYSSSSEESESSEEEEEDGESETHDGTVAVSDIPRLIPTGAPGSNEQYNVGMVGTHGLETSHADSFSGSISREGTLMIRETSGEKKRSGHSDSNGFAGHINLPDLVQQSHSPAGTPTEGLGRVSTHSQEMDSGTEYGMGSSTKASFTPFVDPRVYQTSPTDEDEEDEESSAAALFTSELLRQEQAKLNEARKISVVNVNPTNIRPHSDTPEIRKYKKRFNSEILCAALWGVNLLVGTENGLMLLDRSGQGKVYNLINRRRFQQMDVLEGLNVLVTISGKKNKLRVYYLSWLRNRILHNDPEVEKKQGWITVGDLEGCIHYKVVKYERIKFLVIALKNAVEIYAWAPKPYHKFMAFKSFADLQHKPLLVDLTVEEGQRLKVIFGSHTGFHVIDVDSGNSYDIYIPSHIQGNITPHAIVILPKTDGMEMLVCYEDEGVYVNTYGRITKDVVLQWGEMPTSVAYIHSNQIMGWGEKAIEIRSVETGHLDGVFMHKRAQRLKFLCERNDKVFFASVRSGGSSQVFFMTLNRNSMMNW
Sequence of Protein-tyrosine kinase 6 (Homo sapiens) (Q13882 whole entry, looked up): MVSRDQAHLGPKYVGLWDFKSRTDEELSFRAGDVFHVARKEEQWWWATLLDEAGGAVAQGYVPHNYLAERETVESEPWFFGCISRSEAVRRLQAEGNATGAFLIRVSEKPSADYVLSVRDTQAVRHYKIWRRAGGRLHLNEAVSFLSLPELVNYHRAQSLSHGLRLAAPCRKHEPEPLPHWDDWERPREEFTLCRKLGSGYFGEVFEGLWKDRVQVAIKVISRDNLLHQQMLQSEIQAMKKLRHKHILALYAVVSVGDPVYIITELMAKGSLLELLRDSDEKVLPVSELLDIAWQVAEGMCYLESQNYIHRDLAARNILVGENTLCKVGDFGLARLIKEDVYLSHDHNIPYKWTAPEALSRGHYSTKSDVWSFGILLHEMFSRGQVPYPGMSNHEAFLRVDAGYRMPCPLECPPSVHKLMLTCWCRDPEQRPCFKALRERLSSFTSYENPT
Sequence of Mitogen-activated protein kinase 10 (Homo sapiens) (P53779 whole entry): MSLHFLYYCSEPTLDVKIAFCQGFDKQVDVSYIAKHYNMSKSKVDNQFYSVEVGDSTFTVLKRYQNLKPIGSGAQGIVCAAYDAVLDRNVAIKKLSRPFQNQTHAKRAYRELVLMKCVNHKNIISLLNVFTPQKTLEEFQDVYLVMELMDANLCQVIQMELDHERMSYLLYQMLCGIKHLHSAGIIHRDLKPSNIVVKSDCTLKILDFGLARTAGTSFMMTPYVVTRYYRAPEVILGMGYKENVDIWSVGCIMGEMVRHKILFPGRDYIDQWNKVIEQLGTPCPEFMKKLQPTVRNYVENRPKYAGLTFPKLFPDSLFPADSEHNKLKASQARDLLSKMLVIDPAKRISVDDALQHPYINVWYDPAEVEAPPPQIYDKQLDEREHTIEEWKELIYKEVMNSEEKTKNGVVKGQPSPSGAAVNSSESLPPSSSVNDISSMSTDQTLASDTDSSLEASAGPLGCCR
Sequence of Mitogen-activated protein kinase 8 (Homo sapiens) (P45983 whole entry): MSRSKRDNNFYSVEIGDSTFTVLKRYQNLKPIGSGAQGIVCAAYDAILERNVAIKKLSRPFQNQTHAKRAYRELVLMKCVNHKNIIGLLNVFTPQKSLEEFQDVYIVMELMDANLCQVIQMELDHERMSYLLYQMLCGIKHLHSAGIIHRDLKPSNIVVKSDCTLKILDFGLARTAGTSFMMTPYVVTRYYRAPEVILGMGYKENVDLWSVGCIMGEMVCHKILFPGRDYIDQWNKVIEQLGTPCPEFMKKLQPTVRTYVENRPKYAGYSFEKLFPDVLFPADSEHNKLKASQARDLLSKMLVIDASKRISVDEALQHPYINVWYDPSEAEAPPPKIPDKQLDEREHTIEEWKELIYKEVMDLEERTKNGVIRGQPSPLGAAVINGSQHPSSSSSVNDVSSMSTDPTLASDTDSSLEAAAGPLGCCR
Sequence of Tyrosine-protein kinase FRK (Homo sapiens) (P42685 whole entry): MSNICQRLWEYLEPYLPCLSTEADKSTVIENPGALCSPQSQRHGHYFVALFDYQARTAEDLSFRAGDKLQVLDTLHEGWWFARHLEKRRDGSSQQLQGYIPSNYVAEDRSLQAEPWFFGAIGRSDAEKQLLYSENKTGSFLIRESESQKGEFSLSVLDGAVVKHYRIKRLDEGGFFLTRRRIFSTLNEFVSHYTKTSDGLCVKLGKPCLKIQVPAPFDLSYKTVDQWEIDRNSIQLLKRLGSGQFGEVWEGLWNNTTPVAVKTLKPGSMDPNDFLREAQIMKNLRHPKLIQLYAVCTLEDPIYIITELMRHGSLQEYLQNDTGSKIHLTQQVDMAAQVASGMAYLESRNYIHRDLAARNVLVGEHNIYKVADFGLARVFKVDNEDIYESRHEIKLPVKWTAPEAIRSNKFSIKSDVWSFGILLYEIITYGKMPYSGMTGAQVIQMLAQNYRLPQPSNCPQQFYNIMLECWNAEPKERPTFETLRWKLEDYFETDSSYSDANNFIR

| IC50 [1] [nM] | Ratio IC50 [2] | Compound | further results |
| --- | --- | --- | --- |
| 70 | – | COc1ccc(-c2nc(-c3ccnc4[nH]c(-c5ccccc5)cc34)c(-c3ccc(F)cc3)[nH]2)cc1 | – |
| 2990 | 0.01 | COCn1c(-c2ccccc2)nc(-c2ccc(F)cc2)c1-c1ncnc2[nH]cnc12 | – |
| 345 | 0.07 | Fc1ccc(-c2nc(-c3ccccc3)[nH]c2-c2ccnc3[nH]c(Cc4ccccc4)cc23)cc1 | – |
| 108 | – | Fc1ccc(-c2[nH]c(-c3ccccc3)nc2-c2ccnc3[nH]ccc23)cc1 | – |
| – | 2.38 | Fc1ccc(-c2nc(-c3ccccc3)[nH]c2-c2ccnc3[nH]c(-c4ccccc4)cc23)cc1 | – |
| – | 0.33 | Fc1ccc(-c2[nH]c(-c3ccccc3)nc2-c2ccncc2)cc1 | – |
| – | 0.55 | Fc1ccc(-c2nc(-c3ccccc3)[nH]c2-c2ccnc3[nH]c4ccccc4c23)cc1 | – |
| – | 0.47 | Fc1ccc(-c2nc(-c3ccccc3)[nH]c2-c2ccnc3[nH]ccc23)cc1 | – |
| – | 0.97 | CSc1ccc(-c2nc(-c3ccc(F)cc3)c(-c3ccnc4[nH]c(-c5ccccc5)cc34)[nH]2)cc1 | – |
| 153 | – | Fc1ccc(-c2[nH]c(-c3ccccc3)nc2-c2ccnc3[nH]c4ccccc4c23)cc1 | – |
| – | 19.7 | Oc1ccc(-c2nc(-c3ccc(F)cc3)c(-c3ccnc4[nH]c(-c5ccccc5)cc34)[nH]2)cc1 | Activity [3]: 28%; Activity [4]: 3.2%; Activity [5]: 17%; Activity [6]: 8.9%; Activity [7]: 4.8%; Activity [8]: 2.5%; Activity [9]: 7.7% |
| 2600 | 0.03 | Fc1ccc(-c2nc(-c3ccccc3)[nH]c2-c2ncnc3[nH]ccc23)cc1 | – |
| – | 0.67 | COc1ccc(-c2nc(-c3ccc(F)cc3)c(-c3ccnc4[nH]c(-c5ccccc5)cc34)[nH]2)cc1 | – |
| – | – | Oc1ccc(-c2nc(-c3ccc(F)cc3)c(-c3ccncc3)[nH]2)cc1 | inhibition [4]: Active; inhibition [5]: Active; inhibition [10]: Active; inhibition [11]: Active; inhibition [12]: Active; inhibition [6]: Active; inhibition [7]: Active; inhibition [13]: Active; inhibition [14]: Active; inhibition [8]: Active; inhibition [9]: Active; inhibition [15]: Active |
| 290 | – | COc1cc(-c2nc(-c3ccnc4[nH]c(-c5ccccc5)cc34)c(-c3ccc(F)cc3)[nH]2)cc(OC)c1OC | – |
| 3 | – | Oc1ccc(-c2nc(-c3ccnc4[nH]c(-c5ccccc5)cc34)c(-c3ccc(F)cc3)[nH]2)cc1 | – |
| – | 0.12 | COc1cc(-c2nc(-c3ccc(F)cc3)c(-c3ccnc4[nH]c(-c5ccccc5)cc34)[nH]2)cc(OC)c1OC | – |
| 16 | – | Fc1ccc(-c2[nH]c(-c3ccccc3)nc2-c2ccnc3[nH]c(-c4ccccc4)cc23)cc1 | – |
| 11 | 3.46 | CS(=O)(=O)c1ccc(-c2nc(-c3ccc(F)cc3)c(-c3ccnc4[nH]c(-c5ccccc5)cc34)[nH]2)cc1 | – |
| 8 | – | C[S+]([O-])c1ccc(-c2nc(-c3ccnc4[nH]c(-c5ccccc5)cc34)c(-c3ccc(F)cc3)[nH]2)cc1 (stereo not given) | – |
| 15 | – | Fc1ccc(-c2[nH]c(-c3ccccc3)nc2-c2ccnc3[nH]c(C4CCCCC4)cc23)cc1 | – |
| 451 | 0.18 | COCn1c(-c2ccccc2)nc(-c2ccc(F)cc2)c1-c1ccnc2[nH]ccc12 | – |
| – | 4.75 | C[S+]([O-])c1ccc(-c2nc(-c3ccc(F)cc3)c(-c3ccnc4[nH]c(-c5ccccc5)cc34)[nH]2)cc1 (stereo not given) | – |
| 740 | 0.1 | Fc1ccc(-c2nc(-c3ccccc3)[nH]c2-c2ncnc3[nH]cnc23)cc1 | – |
| 39 | – | CSc1ccc(-c2nc(-c3ccnc4[nH]c(-c5ccccc5)cc34)c(-c3ccc(F)cc3)[nH]2)cc1 | – |
| – | 2.07 | Fc1ccc(-c2nc(-c3ccccc3)[nH]c2-c2ccnc3[nH]c(C4CCCCC4)cc23)cc1 | – |

Source: ChEMBL document CHEMBL2176950, “A frozen analogue approach to aminopyridinylimidazoles leading to novel and promising p38 MAP kinase inhibitors” (J Med Chem, 2012)
